Results reported in ChEMBL document CHEMBL1158487, “Small molecule chloropyramine hydrochloride (C4) targets the binding site of focal adhesion kinase and vascular endothelial growth factor receptor 3 and suppresses breast cancer growth in vivo” (J Med Chem, 2009).
The source made the active and inactive calls. No cut-off for these calls is given here.

Assays:
[1] = test system: BT-474; assay: Antitumor activity against human BT474 cells xenografted in nude-foxn1nu mouse assessed as reduction in tumor growth at 10 mg/kg, ip qd administered day after injection of cells after 14 days relative to control; assay type: functional; set-up: scale not given: the % may be the effect or the level left; conditions: route intraperitoneal
In short: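 Female 5–6-week hsd:athymic nude-foxn1nu mice (5 per group) received 2–5 × 10^6 BT474 cells per 200 µl subcutaneously in the right flank. Dosing at 10 mg/kg ip once daily began the next day. Tumours were measured thrice weekly, with volume = length × width² × 0.5. The study ended at 14 days against a vehicle group.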

[2] = test system: MCF7; assay: Antitumor activity against human MCF7 cells expressing VEGFR3 xenografted in nude-foxn1nu mouse assessed as reduction in tumor growth at 60 mg/kg, ip qd administered day after injection of cells after 21 days relative to control; assay type: functional; set-up: scale not given: the % may be the effect or the level left; conditions: route intraperitoneal
In short: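 Female 5–6-week hsd:athymic nude-foxn1nu mice (5 per group) were given 2–5 × 10^6 MCF7-VEGFR-3 cells per 200 µl subcutaneously in the right flank. From the next day they received 60 mg/kg ip once daily or PBS vehicle for 21 days. Tumours were measured thrice weekly (volume = length × width² × 0.5), then excised and weighed at sacrifice.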

[3] = test system: MCF7; assay: Antitumor activity against human MCF7 cells expressing VEGFR3 xenografted in nude-foxn1nu mouse assessed as reduction in tumor growth at 30 mg/kg after 21 days relative to control; assay type: functional, organism-based; set-up: dose 30 mg/kg
[4] = test system: COLO 205; assay: Cytotoxicity against human COLO205 cells assessed as cell viability after 72 hrs by MTS assay; assay type: functional, cell-based; conditions: COLO 205, 72 h
In short: (§1)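 MTS viability assay, read as mitochondrial dehydrogenase activity of metabolically active cells. Cells were seeded at 5.0 × 10^3 per well and attached overnight. Fresh medium with or without compound was added, followed by 72 h exposure at increasing concentrations. Error shown as ±SEM.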

[5] = test system: SAOS-2; assay: Cytotoxicity against human Saos2 cells after 72 hrs by MTS assay; assay type: functional, cell-based; conditions: SAOS-2, 72 h; in short: as §1
[6] = test system: A-375; assay: Cytotoxicity against human A375 cells after 72 hrs by MTS assay; assay type: functional, cell-based; conditions: A-375, 72 h; in short: as §1
[7] = test system: MCF7; assay: Cytotoxicity against human MCF7 cells assessed as cell viability at 1 uM after 48 hrs by MTS assay; assay type: functional, cell-based
In short: (§2)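 Viability measured by MTS after 48 h exposure. Cells were seeded at 5.0 × 10^3 per well and attached overnight before compound-containing medium was added. BT474 is a […] subclone grown in RPMI-1640 with 10% FBS and 250 µg/ml insulin. MCF7 stable clones carried either empty pcDNA3 or VEGFR-3. Mean ± SEM, ≥3 experiments, two-tailed t test.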

[8] = test system: MCF7; assay: Cytotoxicity against human MCF7 cells expressing VEGFR3 assessed as cell viability at 1 uM after 48 hrs by MTS assay; assay type: functional, cell-based; in short: as §2
[9] = test system: MCF7; assay: Cytotoxicity against human MCF7 cells expressing VEGFR3 assessed as cell viability at 10 uM after 48 hrs by MTS assay; assay type: functional; in short: as §2
[10] = test system: MCF7; assay: Antiproliferative activity against human MCF7 cells at 10 uM after 48 hrs by BrdU incorporation assay; assay type: functional, cell-based
In short: (§3)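 Cells plated at 2.5 × 10^3 per well and allowed to attach overnight. Fresh growth medium with or without compound was added along with BrdU labelling reagent, and cells were incubated for the set time. BrdU incorporation was then read with a kit per the manufacturer. Data are mean ± SEM of three or more independent experiments, compared by two-tailed Student's t test.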

[11] = test system: MCF7; assay: Antiproliferative activity against human MCF7 cells expressing VEGFR3 at 0.1 to 10 uM by BrdU incorporation assay; assay type: functional, cell-based; conditions: TDE = time-dependent effect; in short: as §3
[12] = test system: MCF7; assay: Induction of apoptosis in human MCF7 cells expressing VEGFR3 after 48 hrs by TUNEL assay; assay type: functional, cell-based
[13] = test system: BT-474; assay: Relocalization of FAK-VEGFR3 complex from cytoplasm to nucleus in human BT474 cells at 10 uM after 24 hrs by confocal microscopy; assay type: functional, cell-based
In short: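 BT474 cells given DMSO or 10 µM compound for 24 h, dual-immunostained for FAK (Alexa Fluor 488) and VEGFR-3 (Alexa Fluor 546), imaged by confocal microscopy; percentage of colocalized FAK/VEGFR-3 molecules derived by scatter-plot analysis.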

[14] = target: Vascular endothelial growth factor receptor 3 (Homo sapiens) (UniProt P35916); assay: Inhibition of VEGFR3 phosphorylation in human BT474 cells assessed as partial dephosphorylation at Tyr1063/1068 activation loop at 1 to 10 uM by Western blotting; assay type: cell-based; conditions: BT-474, TDE = time-dependent effect
Chain of Vascular endothelial growth factor receptor 3 (Homo sapiens) (P35916 whole entry): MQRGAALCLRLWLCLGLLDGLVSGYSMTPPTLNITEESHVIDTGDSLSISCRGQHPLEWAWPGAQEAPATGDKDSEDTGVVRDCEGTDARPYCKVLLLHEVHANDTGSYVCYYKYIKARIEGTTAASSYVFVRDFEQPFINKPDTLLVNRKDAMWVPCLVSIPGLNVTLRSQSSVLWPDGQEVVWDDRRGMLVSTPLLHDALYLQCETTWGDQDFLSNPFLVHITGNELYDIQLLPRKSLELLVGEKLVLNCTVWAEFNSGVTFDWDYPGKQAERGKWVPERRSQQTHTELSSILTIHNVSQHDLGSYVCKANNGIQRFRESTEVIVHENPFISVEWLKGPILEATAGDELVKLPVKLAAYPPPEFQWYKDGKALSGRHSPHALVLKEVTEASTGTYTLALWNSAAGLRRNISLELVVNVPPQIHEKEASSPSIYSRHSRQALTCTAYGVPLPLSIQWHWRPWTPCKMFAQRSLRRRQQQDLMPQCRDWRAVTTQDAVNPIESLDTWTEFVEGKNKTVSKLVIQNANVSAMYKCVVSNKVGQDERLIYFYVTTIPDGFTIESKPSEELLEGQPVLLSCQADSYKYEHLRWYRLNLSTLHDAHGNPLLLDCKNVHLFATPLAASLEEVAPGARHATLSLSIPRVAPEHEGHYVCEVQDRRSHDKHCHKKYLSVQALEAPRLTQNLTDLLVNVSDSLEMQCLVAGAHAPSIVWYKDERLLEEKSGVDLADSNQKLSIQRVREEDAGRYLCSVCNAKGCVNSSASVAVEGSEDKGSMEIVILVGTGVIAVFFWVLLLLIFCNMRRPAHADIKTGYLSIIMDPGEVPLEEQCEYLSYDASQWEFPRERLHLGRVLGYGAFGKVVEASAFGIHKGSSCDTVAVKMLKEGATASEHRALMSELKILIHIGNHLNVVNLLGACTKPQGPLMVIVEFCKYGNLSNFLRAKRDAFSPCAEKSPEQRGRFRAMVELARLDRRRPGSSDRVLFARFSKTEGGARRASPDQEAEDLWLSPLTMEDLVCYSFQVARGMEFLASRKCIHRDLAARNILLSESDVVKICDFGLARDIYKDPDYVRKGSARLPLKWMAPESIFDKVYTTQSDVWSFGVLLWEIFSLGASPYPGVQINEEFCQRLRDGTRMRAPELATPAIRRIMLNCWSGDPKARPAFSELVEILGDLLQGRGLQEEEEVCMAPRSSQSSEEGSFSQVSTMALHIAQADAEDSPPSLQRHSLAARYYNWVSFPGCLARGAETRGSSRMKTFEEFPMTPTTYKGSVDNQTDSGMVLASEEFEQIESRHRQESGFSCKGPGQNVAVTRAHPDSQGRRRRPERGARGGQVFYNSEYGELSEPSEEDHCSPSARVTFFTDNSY

[15] = target: Vascular endothelial growth factor receptor 3 (Homo sapiens) (UniProt P35916); assay: Inhibition of VEGFR3 phosphorylation in human BT474 cells assessed as complete dephosphorylation at Tyr1063/1068 activation loop at 1 to 10 uM by Western blotting; assay type: cell-based; conditions: BT-474, TDE = time-dependent effect
In short: (§4)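 BT474 cells were exposed for 24 h to increasing doses (1 and 10 µM). Western blots of lysates were probed with a phospho-specific VEGFR-3 antibody for Tyr1063/1068 in the kinase activation loop.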

[16] = target: Vascular endothelial growth factor receptor 3 (Homo sapiens) (UniProt P35916); assay: Inhibition of VEGFR3 phosphorylation in human BT474 cells assessed as partial dephosphorylation at Tyr1063/1068 activation loop after 24 hrs by Western blotting; assay type: cell-based; conditions: BT-474; in short: as §4
[17] = target: Vascular endothelial growth factor receptor 3 (Homo sapiens) (UniProt P35916); assay: Inhibition of VEGFR3 phosphorylation in human BT474 cells assessed as complete dephosphorylation at Tyr1063/1068 activation loop after 24 hrs by Western blotting; assay type: cell-based; conditions: BT-474; in short: as §4
[18] = target: Vascular endothelial growth factor receptor 3 (Homo sapiens) (UniProt P35916); assay: Inhibition of VEGFR3 phosphorylation in human MCF7 cells expressing VEGFR3 cells assessed as partial dephosphorylation at Tyr1063/1068 activation loop at 1 uM after 24 hrs by Western blotting; assay type: cell-based
[19] = target: Vascular endothelial growth factor receptor 3 (Homo sapiens) (UniProt P35916); assay: Inhibition of VEGFR3 phosphorylation in human MCF7 cells expressing VEGFR3 assessed as complete dephosphorylation at Tyr1063/1068 activation loop at 10 uM by Western blotting; assay type: cell-based
[20] = target: Vascular endothelial growth factor receptor 3 (Homo sapiens) (UniProt P35916); assay: Inhibition of VEGFR3 phosphorylation in human MCF7 cells expressing VEGFR3 assessed as partial dephosphorylation at Tyr1063/1068 activation loop at 1 to 10 uM by Western blotting; assay type: cell-based; conditions: TDE = time-dependent effect
[21] = target: Vascular endothelial growth factor receptor 3 (Homo sapiens) (UniProt P35916); assay: Inhibition of VEGFR3 phosphorylation in human MCF7 cells expressing VEGFR3 assessed as complete dephosphorylation at Tyr1063/1068 activation loop at 1 to 10 uM by Western blotting; assay type: cell-based; conditions: TDE = time-dependent effect
[22] = target: Vascular endothelial growth factor receptor 3 (Homo sapiens) (UniProt P35916); assay: Inhibition of VEGFR3 phosphorylation in human MCF7 cells expressing VEGFR3 assessed as partial dephosphorylation at Tyr1063/1068 activation loop after 24 hrs by Western blotting; assay type: cell-based
[23] = target: Vascular endothelial growth factor receptor 3 (Homo sapiens) (UniProt P35916); assay: Inhibition of VEGFR3 phosphorylation in human MCF7 cells expressing VEGFR3 assessed as complete dephosphorylation at Tyr1063/1068 activation loop after 24 hrs by Western blotting; assay type: cell-based
[24] = target: Focal adhesion kinase 1 (Homo sapiens) (UniProt Q05397); assay: Inhibition of FAK phosphorylation in human MCF7 cells expressing VEGFR3 cells assessed as decrease in total phosphorylation at 10 uM after 24 hrs by immunoprecipitation technique; assay type: cell-based
Chain of Focal adhesion kinase 1 (Homo sapiens) (Q05397 2-1052 limits assumed): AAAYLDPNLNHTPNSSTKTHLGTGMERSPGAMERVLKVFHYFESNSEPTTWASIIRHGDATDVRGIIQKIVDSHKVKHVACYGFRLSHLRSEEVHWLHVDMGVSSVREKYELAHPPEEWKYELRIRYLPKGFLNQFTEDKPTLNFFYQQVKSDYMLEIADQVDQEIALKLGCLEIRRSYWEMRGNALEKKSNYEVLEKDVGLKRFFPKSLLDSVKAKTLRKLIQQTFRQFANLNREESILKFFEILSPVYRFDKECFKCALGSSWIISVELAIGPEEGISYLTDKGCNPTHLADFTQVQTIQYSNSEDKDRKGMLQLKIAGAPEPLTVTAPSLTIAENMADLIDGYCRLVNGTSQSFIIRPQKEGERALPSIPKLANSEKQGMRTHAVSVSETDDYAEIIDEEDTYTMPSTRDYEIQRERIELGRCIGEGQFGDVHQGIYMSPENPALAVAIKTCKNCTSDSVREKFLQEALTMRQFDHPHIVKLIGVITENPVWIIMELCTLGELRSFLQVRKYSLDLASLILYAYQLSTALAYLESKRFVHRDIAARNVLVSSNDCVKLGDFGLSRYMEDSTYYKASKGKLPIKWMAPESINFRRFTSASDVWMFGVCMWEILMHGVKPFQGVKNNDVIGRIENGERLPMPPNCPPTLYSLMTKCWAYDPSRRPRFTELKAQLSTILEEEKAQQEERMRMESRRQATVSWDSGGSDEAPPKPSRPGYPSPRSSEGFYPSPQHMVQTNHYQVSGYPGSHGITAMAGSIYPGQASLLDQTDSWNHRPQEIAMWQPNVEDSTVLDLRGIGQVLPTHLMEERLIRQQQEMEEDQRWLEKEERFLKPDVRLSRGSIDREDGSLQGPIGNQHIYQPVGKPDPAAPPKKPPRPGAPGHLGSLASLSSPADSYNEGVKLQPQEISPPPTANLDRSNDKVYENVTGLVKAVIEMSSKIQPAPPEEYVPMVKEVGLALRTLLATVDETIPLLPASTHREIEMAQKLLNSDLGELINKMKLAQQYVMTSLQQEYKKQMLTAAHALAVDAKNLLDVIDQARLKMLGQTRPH
In short: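 MCF7-VEGFR-3 and BT474 cells were treated for 24 h at 10 µM or 1 µM. FAK was immunoprecipitated and blotted with anti-phosphotyrosine antibody 4G10 to assess total FAK tyrosine phosphorylation.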

[25] = test system: BT-474; assay: Cytotoxicity against human BT474 cells after 72 hrs by MTS assay; assay type: functional, cell-based; conditions: BT-474, 72 h; in short: as §1
[26] = test system: MDA-MB-231; assay: Cytotoxicity against human MDA-MB-231 cells after 72 hrs by MTS assay; assay type: functional, cell-based; conditions: MDA-MB-231, 72 h; in short: as §1
[27] = test system: T47D; assay: Cytotoxicity against human T47D cells after 72 hrs by MTS assay; assay type: functional, cell-based; in short: as §1
[28] = test system: MIA PaCa-2; assay: Cytotoxicity against human MIAPaCa2 cells after 72 hrs by MTS assay; assay type: functional, cell-based; conditions: MIA PaCa-2, 72 h; in short: as §1

CN(C)CCN(Cc1ccc(Cl)cc1)c1ccccn1.Cl [CHLORPYRAMIN HYDROCHLORIDE]
Activity [1]: 20% | Activity [2]: 20% | Activity [3]: inactive | IC50 [4]: 1000 nM | IC50 [5]: 1000 nM | IC50 [6]: 1000 nM | Activity [7]: Active | Activity [8]: Active | fold change (FC) [9]: 2 | Activity [10]: inactive | Activity [11]: tde | Activity [12]: Dose-dependent effect | Activity [13]: Active | Activity [14]: tde | Activity [15]: tde | Activity [16]: Dose-dependent effect | Activity [17]: Dose-dependent effect | Activity [18]: Active | Activity [19]: Active | Activity [20]: tde | Activity [21]: tde | Activity [22]: Dose-dependent effect | Activity [23]: Dose-dependent effect | Activity [24]: Active | IC50 [25]: 1000 nM | IC50 [26]: 1000 nM | IC50 [27]: 1000 nM | IC50 [28]: 1000 nM
